Compounds with a hit are over-represented: about 1.8% of the library has one in this group of screens.
PME-1 primary = PME-1 inhibitors via competitive probe labeling, primary screen, biochemical, fluorescence polarization, FP-Rh probe, HTS; inhibition, % at 5.9 µM; Protein phosphatase methylesterase 1 (Homo sapiens), Q9Y570; recombinant PME-1; hit rate 0.53% among 320,000; AID 2130, 2009;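 active = inhibition above the campaign mean of all compounds plus 3 SD, cut at about 26% in these data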;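 note: competitive labeling of PME-1 active site by serine hydrolase directed probe; 0% = PME-1 with DMSO and 100% = wells lacking PME-1 enzyme; inhibitors block probe labeling so polarization falls and inhibition rises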
TCR-CD3 inh = inhibitors of human TCR-CD3 interaction, primary screen, biochemical, fluorescence, TAMRA-labeled TCR probe | AID 651800, 2012 | inhibition, % at 9.4 µM | hit rate 0.37% among 360,000 | T-cell receptor (TCR); in the data active = inhibition above about 19%;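 note: recombinant mutant TCR 2C K166C tagged with TAMRA read by polarization; 0% = receptor in buffer alone and 100% = receptor with positive control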
HTRA1 inh = HTRA1 serine protease inhibitors, primary screen, biochemical, fluorescence polarization, HTS | Q92743 | recombinant HTRA1, FP-rhodamine activity-based probe | inhibition, % at 5.96 µM | hit rate 0.5% among 340,000; in the data active = inhibition above about 36%;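 note: 0% = enzyme with DMSO and 100% = wells lacking enzyme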
ABHD4 inh = ABHD4 inhibitors, primary screen, biochemical, fluorescence polarization, mouse. (Lyso)-N-acylphosphatidylethanolamine lipase (Mus musculus), Q8VD66. purified mABHD4, FP-Rh probe fluorescence polarization. hit rate 0.54% among 370,000. inhibition, % at 8.92 µM;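 active = inhibition exceeding the mean over every tested compound plus 3 SD, cut at about 30% in these data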;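 note: 0% = plate median of compound wells and 100% = S159A mutant with DMSO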
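system = mouse ABHD4 enzyme, wild type | medium = HEPES pH 7.0, NaCl, Pluronic buffer | also added = FP-Rh probe | incubation = Enzyme–compound pre-incubation 45 min, then probe 60 min, both 25 °C | technique = fluorescence polarization, excitation 525 nm, emission 598 nm, BODIPY TMR filters | controls = S159A mutant high control, sample median low control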
Fam108B inh = mouse Fam108B serine hydrolase inhibitors, primary screen, counter-screen for RBBP9 inhibitor project, biochemical, fluorescence polarization. hit rate 0.33% among 300,000. recombinant Fam108B, FP-Rh probe fluorescence polarization. AID 1947, 2009. inhibition, % at 9.51 µM;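 active = inhibition above the screen mean inhibition plus 3 SD, computed separately per campaign, cut at about 18% in these data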;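 note: inhibitors lower polarization as less probe binds the enzyme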
SIAE primary = human SIAE inhibitors, primary screen, biochemical, fluorescence polarization, FP-Rh probe, 1536-well HTS; Sialate O-acetylesterase (Homo sapiens), Q9HAT2; SIAE FP-Rh probe binding; inhibition, % at 9.66 µM; hit rate 0.69% among 370,000; AID 1053197, 2014;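 active = inhibition above a cutoff: mean of compounds within the control limits plus 3 SD of those, cut at about 17% in these data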;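 note: 0% = plate median of compound wells and 100% = probe without SIAE protein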
Target sequence (Q9HAT2 whole entry, looked up): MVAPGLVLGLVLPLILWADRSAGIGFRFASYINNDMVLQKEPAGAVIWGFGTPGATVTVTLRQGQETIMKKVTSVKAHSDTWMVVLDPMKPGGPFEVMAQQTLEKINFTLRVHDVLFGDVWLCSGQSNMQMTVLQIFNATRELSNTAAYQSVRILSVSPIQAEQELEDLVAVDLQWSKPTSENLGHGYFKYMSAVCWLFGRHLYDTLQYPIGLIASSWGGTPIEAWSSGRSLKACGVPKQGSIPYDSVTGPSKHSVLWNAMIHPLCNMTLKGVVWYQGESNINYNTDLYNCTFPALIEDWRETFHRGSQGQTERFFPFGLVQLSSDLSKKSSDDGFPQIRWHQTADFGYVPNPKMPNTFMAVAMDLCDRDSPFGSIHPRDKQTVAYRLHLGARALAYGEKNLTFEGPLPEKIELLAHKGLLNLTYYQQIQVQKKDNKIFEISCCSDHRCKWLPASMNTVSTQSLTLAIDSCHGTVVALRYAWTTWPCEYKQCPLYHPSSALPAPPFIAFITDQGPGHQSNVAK
SIAE confirm = human SIAE inhibitors, retest, confirmation, biochemical, fluorescence polarization, FP-Rh probe, triplicate | AID 1117263, 2014 | SIAE FP-Rh activity-based probe | shares compounds with SIAE primary | hit rate 13% among 2,300 | inhibition, % at 9.66 µM;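 active = mean inhibition of the replicates above the hit cutoff set in the primary screen, cut at about 17% in these data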;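 note: 0% = SIAE with DMSO and probe and 100% = probe without SIAE; inhibitors lower polarization as more probe stays unbound to SIAE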
* hit, by the source's call; · = no result given.

SMILES	PME-1 primary	TCR-CD3 inh	HTRA1 inh	ABHD4 inh	Fam108B inh	SIAE primary	SIAE confirm
CC(C)(C)c1nnc(NS(=O)(=O)c2ccc(F)cc2)s1	·	4	-7	4	·	8	·
CC(C)Cn1c(SCC(=O)c2ccc(Cl)s2)nnc1-c1ccco1	0	-1	-22	3	2	25*	3
Clc1ccccc1Cn1ccc2ccc(-c3ccc4ccn(Cc5ccccc5Cl)c4c3)cc21	·	·	·	0	·	-2	·
CC1CN(S(=O)(=O)c2cccc(C(=O)N(Cc3nnc(-c4ccccc4Cl)o3)C3CC3)c2)CC(C)O1 (configuration not stated)	0	-11	2	1	0	17*	-2
CC(C)C1OC2(C)OC(=N)C1(C#N)C(C#N)(C#N)C2c1ccccc1 (configuration not stated)	12	18	7	35*	12	22*	10
CN(C)c1ccc(/C=[N+](\[O-])C2N(c3ccccc3)C(=S)SC2(C)C)cc1 (configuration not stated)	5	-1	0	-3	4	26*	2
CCn1c(CCNC(=O)c2ccc(Cl)cc2)n[nH]c1=S	7	-2	1	2	-2	22*	-2
COc1cc(C=NN=c2sc3ccccc3n2C)ccc1OCCO	·	1	·	3	·	-2	·
CC(C)(C)C(=O)OC12CCCN(C1)/C(=C/c1ccccc1)C2 (configuration not stated)	·	·	·	4	·	-1	·
CCCN(CCC)CC(O)Cn1cc(/C=C/C(=O)c2ccccc2)c2ccccc21 (configuration not stated)	·	0	-8	5	·	18*	-6
Cc1[nH]n(-c2ccccc2)c(=O)c1C(c1ccccc1C(=O)O)c1c(C)[nH]n(-c2ccccc2)c1=O	-1	3	-4	5	-5	1	·
CCCCCCCCC(c1nc2ccccc2[nH]1)N1CCN=C1c1cc2ccccc2[nH]1 (configuration not stated)	·	6	·	26	·	22*	28*
Cc1ccc(C2(C)NC(=O)N(CC(=O)Nc3ccc(N4CCOCC4)cc3N3CCOCC3)C2=O)cc1 (configuration not stated)	-1	4	-1	-3	2	19*	1
CC(=O)Nc1ccc(N2C(C(C)=O)=NN(c3ccccc3)C2c2cccs2)cc1 (configuration not stated)	2	-1	-2	-2	1	10	·
Cc1cc(Cl)c2ccc3ccccc3c2n1	-5	3	1	-3	-4	4	·
COC(=O)[C@@]12C[C@@H](CC(=O)N3CCN(C(=O)c4ccco4)CC3)C(=O)N(Cc3cccc4ccccc34)C1=CCC(C)(C)C2	·	-3	·	6	·	-5	·
O=c1c(O)c(-c2ccccc2)oc2cc(O)cc(O)c12	·	-3	17	4	·	14	·
CCOc1cc(/C=C2/C(=O)N(c3ccccc3)N=C2C)ccc1OC(=O)c1ccco1	2	0	4	-8	3	5	·
O=C(Nc1ccc(F)c(Cl)c1)C1Cc2c(-c3ccc(Cl)cc3)ccnc2O1 (configuration not stated)	·	-9	·	-18	·	-52	·
COC(=O)[C@]12C[C@H](CC(=O)N3CCCC3)C(=O)N(CCC3=CCCCC3)C1=C[C@H](C(C)C)O[C@@H]2C1CC1	·	·	·	6	·	-4	·
COC(=O)Nc1ccc(S(=O)(=O)N2CCCC(C(=O)O)C2)cc1 (configuration not stated)	3	-4	1	-1	2	19*	5
CCCCN1CCN=C1N(C)C	-5	6	4	0	5	17*	3
O=C(NNC(=O)c1ccncc1)Nc1ccc(Br)cc1	·	-3	-1	4	·	4	·
Cc1[nH]c2ccccc2c1/C=N/NC(=S)NC(C)C	9	-2	17	10	11	20*	14
